Assay results as given in ChEMBL document CHEMBL3351356, “Development of a novel class of mitochondrial ubiquinol-cytochrome c reductase binding protein (UQCRB) modulators as promising antiangiogenic leads” (J Med Chem, 2014).
Converted amounts (≈) assume the structure as drawn. The source made the active and inactive calls. The rule behind the calls is not given here.

Columns and labels:
[1] = molecular target: T1, Cytochrome b-c1 complex subunit 7 (Homo sapiens, UniProt P14927); experiment: Modulation of UQCRB in human HepG2 cells assessed as inhibition of HIF-1alpha for 4 hrs under 1%O2 by Western blot analysis; assay type: cell-based
T1 sequence (P14927 whole entry): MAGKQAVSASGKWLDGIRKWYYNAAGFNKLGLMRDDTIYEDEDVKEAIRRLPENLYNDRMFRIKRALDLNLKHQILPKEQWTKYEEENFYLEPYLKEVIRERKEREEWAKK
Summary of the method: (§1)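 HepG2 cells pretreated with compound for 30 min, then exposed to 1% O₂ for 4 h. HIF-1α and tubulin measured by Western blot and quantified by densitometry.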

[2] = molecular target: T2, Cytochrome b-c1 complex subunit 7 (Homo sapiens) (UniProt P14927); experiment: Displacement of biotin-labeled terpestacin from UQCRB (unknown origin) by surface plasmon resonance; conditions: concentration not given here
T2 sequence (whole entry): T1 sequence (P14927 whole entry)
Summary of the method: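 Biotin (control) and biotinylated terpestacin immobilized on a streptavidin sensor chip. Competitor (25 μM) incubated with purified UQCRB (25 μM) in pH 7.4 buffer (10 mM HEPES, 150 mM NaCl, 3 mM EDTA). Complexes injected at 30 μL/min; chip regenerated with 50 mM NaOH. Binding taken as resonance on biotinylated terpestacin minus resonance on biotin.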

[3] = Thermodynamic solubility in PBS by HPLC; assay type: physicochemical; conditions: read-out: Therm_solubility
[4] = molecular target: T2, Cytochrome b-c1 complex subunit 7 (Homo sapiens); experiment: Binding affinity to UQCRB in human HepG2 cells assessed as inhibition of hypoxia-induced mitochondrial ROS generation under 1%O2 for 10 mins after 30 mins by MitoSOX Red fluorescence assay; assay type: cell-based
Summary of the method: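 HepG2 cells pretreated with compound for 30 min, then held at 1% O₂ for 10 min. Loaded with MitoSOX Red (5 μM) for 10 min, lysed and centrifuged. Fluorescence of protein-normalized supernatant read at ex 510 / em 580 nm. Mean ± SE of three independent experiments.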

[5] = molecular target: T2, Cytochrome b-c1 complex subunit 7 (Homo sapiens); experiment: Modulation of UQCRB in human HepG2 cells assessed as inhibition of HIF-1alpha accumulation at 1 to 10 uM for 4 hrs under 1%O2 by Western blot analysis; assay type: cell-based; summary of the method: as §1
[6] = tested on: HepG2; experiment: Inhibition of hypoxia-induced VEGF expression in human HepG2 cells at 1 to 5 uM for 30 mins followed by 1%O2 for 16 hrs by ELISA; assay type: functional, cell-based
Summary of the method: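 HepG2 cells pretreated with compound for 30 min, then exposed to 1% O₂ for 16 h. VEGF protein in culture supernatant measured by VEGF-specific ELISA. Mean ± SE of three independent experiments.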

[7] = tested on: HepG2; experiment: Cytotoxicity against human HepG2 cells assessed as effect on cell viability at 1 to 20 uM after 72 hrs by MTT assay; assay type: cell-based; conditions: hepg2, 72 h
[8] = tested on: HUVEC; experiment: Antiangiogenic activity in HUVEC assessed as inhibition of VEGF-induced invasion by Transwell chyamber system; assay type: functional, cell-based; conditions: Homo sapiens
Summary of the method: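 HUVECs serum-starved, then stimulated with VEGF with or without compound. Invasion measured in Transwell chambers with 8.0 μm pore polycarbonate filter inserts; invaded cells counted by light microscope at 100×. Basal invasiveness of HUVECs in serum-free medium normalized to 100%. Mean ± SE of three independent experiments.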

[9] = tested on: HUVEC; experiment: Antiangiogenic activity in HUVEC assessed as inhibition of VEGF-induced tube formation by optical microscopy; assay type: functional, cell-based; conditions: Homo sapiens
Summary of the method: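 Serum-starved HUVECs on Matrigel, VEGF-stimulated with or without compound. Connected cells counted in random fields at 100× and divided by total cells in the same field. Basal tube formation in serum-free medium normalized to 100%. Mean ± SE of three independent experiments.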

[10] = tested on: Chorioallantoic membrane; experiment: Antiangiogenic activity in chicken chorioallantoic membrane assessed as inhibition of blood vessel formation (reference value: 23%); assay type: functional, cell membranes; conditions: Gallus gallus, dose or concentration not given here
Summary of the method: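 Fertilized chick eggs held at 37 °C in a humidified incubator; about 2 mL albumin withdrawn on day 3. Compound-loaded Thermanox coverslips placed on the CAM of 4.5-day embryos; retinoic acid served as positive control. Result given as percent positive eggs of eggs tested.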

[11] = tested on: Chorioallantoic membrane; experiment: Toxicity in chicken chorioallantoic membrane assessed as induction of rupture of pre-existing vessels; assay type: cell membranes, Gallus gallus; conditions: in vivo
[12] = tested on: HUVEC; experiment: Toxicity in HUVEC assessed as reduction in cell viability by trypan blue staining method; assay type: cell-based; conditions: human
Summary of the method: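 HUVECs tested by trypan blue staining, run in parallel with the VEGF-stimulated invasion and tube formation assays at the same concentrations.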

[13] = Thermodynamic solubility in H2O by HPLC; assay type: physicochemical; conditions: water; read-out: Therm_solubility
[14] = tested on: Mus musculus; experiment: Toxicity in human U87MG cells implanted into Balb C mouse assessed as body weight loss at 20 mg/kg, ip every other day measured on day 18; assay type: organism-based, U-87MG ATCC; design: dose 20 mg/kg, route intraperitoneal; conditions: in vivo
Summary of the method: (§2)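 Female athymic Balb C nu/nu mice, 4 weeks old, implanted subcutaneously in the dorsal flank with 5 × 10⁶ U87MG cells in PBS/Matrigel (1:1). At palpable tumors (50−100 mm³), randomized into two groups (n = 8). Dosed intraperitoneally with vehicle or 20 mg/kg every other day. Tumor volume and body weight followed over 17 days.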

[15] = Antitumor activity against human U87MG cells assessed as inhibition of cell growth after 72 hrs by MTT assay; assay type: functional, cell-based, U-87MG ATCC; conditions: U-87 MG
[16] = tested on: U-87MG ATCC; experiment: Antitumor activity against human U87MG cells implanted into Balb C mouse assessed as inhibition of tumor growth at 20 mg/kg, ip every other day measured on day 18; assay type: functional, organism-based; design: dose 20 mg/kg; summary of the method: as §2
[17] = tested on: U-87MG ATCC; experiment: Antitumor activity against human U87MG cells implanted into Balb C mouse assessed as CD31 expression in tumor at 20 mg/kg, ip every other day measured on day 18 by immunohistochemical staining; assay type: functional, organism-based; design: dose 20 mg/kg
Summary of the method: (§3)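 Paraffin tumor sections (4 μm) incubated overnight at 4 °C with anti-CD31, anti-HIF-1α or anti-VEGF antibodies. Then FITC- or Alexa-conjugated secondary antibodies for 45 min at room temperature, with DAPI counterstain.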

[18] = tested on: U-87MG ATCC; experiment: Antitumor activity against human U87MG cells implanted into Balb C mouse assessed as HIF1alpha expression in tumor at 20 mg/kg, ip every other day measured on day 18 by immunohistochemical staining; assay type: functional, organism-based; design: dose 20 mg/kg; summary of the method: as §3
[19] = tested on: U-87MG ATCC; experiment: Antitumor activity against human U87MG cells implanted into Balb C mouse assessed as VEGF expression in tumor at 20 mg/kg, ip every other day measured on day 18 by immunohistochemical staining; assay type: functional, organism-based; design: dose 20 mg/kg; summary of the method: as §3
[20] = tested on: U-87MG ATCC; experiment: Antitumor activity against human U87MG cells implanted into Balb C mouse assessed as decrease in microvessel density at 20 mg/kg, ip every other day measured on day 18; assay type: functional, organism-based; design: dose 20 mg/kg

## CC(C)(C)c1ccc(S(=O)(=O)Nc2ccc(O)c3ccccc23)cc1
[1]
  IC50: > 20 µM

## CC(C)(C)c1ccc(S(=O)(=O)Nc2ccc(O)cc2)cc1
[1]
  IC50: 5 µM
[2]
  inhibition: 40%
[3]
  solubility thermodynamic: 26.7 µg/mL (≈ 87.6 µM)
[4]
  inhibition: Dose-dependent effect
[5]
  inhibition: Active
[6]
  inhibition: Active
[7]
  Activity: Non-toxic
[8]
  inhibition: Dose-dependent effect
[9]
  inhibition: Dose-dependent effect
[10]
  inhibition: 65%
[11]
  Activity: Non-toxic
[12]
  Activity: Non-toxic

## O=S(=O)(Nc1ccc(O)c2ccccc12)c1ccc(-c2ccccc2)cc1
[1]
  IC50: > 20 µM

## CC(C)(C)c1ccc(S(=O)(=O)Nc2cccc(O)c2)cc1
[1]
  IC50: 8 µM

## O=S(=O)(Nc1ccc(O)c2ncccc12)c1ccc(-c2ccccc2)cc1
[1]
  IC50: 20 µM
[3]
  solubility thermodynamic: 7.26 µg/mL (≈ 19.3 µM)

## O=S(=O)(Nc1ccc(O)cc1)c1cccc2cccnc12
[1]
  IC50: > 20 µM

## CC1=C(/C=C/C(C)=C/C=C/C(C)=C/C(=O)O)C(C)(C)CCC1
[10]
  inhibition: 67%

## O=S(=O)(Nc1ccc(O)c(Cl)c1)c1ccc(-c2ccccc2)cc1
[1]
  IC50: > 20 µM

## CCc1ccc(S(=O)(=O)Nc2ccc(O)cc2)cc1
[1]
  IC50: > 20 µM

## O=S(=O)(Nc1cccc2ccc(O)cc12)c1ccc(-c2ccccc2)cc1
[1]
  IC50: > 20 µM

## O=S(=O)(Nc1ccc(O)c(F)c1)c1ccc(-c2ccccc2)cc1
[1]
  IC50: > 20 µM

## O=S(=O)(Nc1cccc2c(O)cccc12)c1ccc(-c2ccccc2)cc1
[1]
  IC50: > 20 µM

## O=C(O)c1cc(NS(=O)(=O)c2ccc(-c3ccccc3)cc2)ccc1O
[1]
  IC50: > 20 µM

## O=S(=O)(Nc1ccc(O)cc1)c1ccc(-c2ccccc2)cc1 [listing 1 of 2 here]
[13]
  solubility thermodynamic: < 2.06 µg/mL
[1]
  IC50: 2.5 µM
[3]
  solubility thermodynamic: < 2.06 µg/mL
[7]
  Activity: Non-toxic
[11]
  Activity: Non-toxic
[12]
  Activity: Non-toxic

## CC(C)(C)c1ccc(S(=O)(=O)Nc2ccc(O)c3ncccc23)cc1
[1]
  IC50: 20 µM
[3]
  solubility thermodynamic: 12.8 µg/mL (≈ 36 µM)

## O=S(=O)(Nc1ccc([O-])cc1)c1ccc(-c2ccccc2)cc1.[K+]
[13]
  solubility thermodynamic: > 500 µg/mL
[1]
  IC50: 5 µM
[3]
  solubility thermodynamic: 108 µg/mL
[14]
  Activity: Non-toxic
[15]
  IC50: 12.5 µM

## O=S(=O)(Nc1ccc(O)cc1)c1ccc2ccccc2c1
[1]
  IC50: > 20 µM

## CC(C)(C)c1ccc(S(=O)(=O)Nc2ccccc2O)cc1
[1]
  IC50: 8 µM

## O=S(=O)(Nc1ccc(O)cc1)c1ccc(-c2ccccc2)cc1 [listing 2 of 2 here]
[2]
  inhibition: 40%
[4]
  inhibition: Dose-dependent effect
[5]
  inhibition: Active
[6]
  inhibition: Active
[8]
  inhibition: Dose-dependent effect
[9]
  inhibition: Dose-dependent effect
[10]
  inhibition: 69%
[16]
  inhibition: Active
[17]
  inhibition: Active
[18]
  inhibition: Active
[19]
  inhibition: Active
[20]
  inhibition: Active

## Cc1ccc(S(=O)(=O)Nc2ccc(O)cc2)cc1
[1]
  IC50: > 20 µM
